Results reported in ChEMBL document CHEMBL1155110, “Ribose-modified purine nucleosides as ribonucleotide reductase inhibitors. Synthesis, antitumor activity, and molecular modeling of N6-substituted 3'-C-methyladenosine derivatives” (J Med Chem, 2008).

Key:
HT-29 = assay: Antitumor activity against human HT29 cells after 48 hrs by MTS assay; assay type: functional; settings: HT-29, 48 h
Summary of the method: (§1)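 Cells grown in RPMI 1640 (K562) or MEM with Earle's salts (HT-29, CaCo-2, MCF-7) plus 10% FBS, 37 °C, 5% CO2; adherent lines trypsinized to single-cell suspension. Log-phase cells plated at about 5000 cells/mL, acclimatized 24 h, then exposed to serial dilutions in triplicate, up to 250 µM, for 48 h. MTS/PMS added 3 h; absorbance 490 nm; GI50 from growth inhibition.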

Caco-2 = assay: Antitumor activity against human CaCo2 cells after 48 hrs by MTS assay; assay type: functional; settings: Caco-2, 48 h; summary of the method: as §1
K562 [1] = assay: Antitumor activity against human K562 cells after 48 hrs by MTS assay; assay type: functional; settings: K562, 48 h; summary of the method: as §1
MCF7 = assay: Antitumor activity against human MCF7 cells after 48 hrs by MTS assay; assay type: functional; settings: MCF7, 48 h; summary of the method: as §1
Adenosine receptor A3 = target: T1, Adenosine receptor A3 (Homo sapiens, UniProt P0DMS8); assay: Inhibition of human adenosine A3 receptor
T1 sequence (P0DMS8 whole entry): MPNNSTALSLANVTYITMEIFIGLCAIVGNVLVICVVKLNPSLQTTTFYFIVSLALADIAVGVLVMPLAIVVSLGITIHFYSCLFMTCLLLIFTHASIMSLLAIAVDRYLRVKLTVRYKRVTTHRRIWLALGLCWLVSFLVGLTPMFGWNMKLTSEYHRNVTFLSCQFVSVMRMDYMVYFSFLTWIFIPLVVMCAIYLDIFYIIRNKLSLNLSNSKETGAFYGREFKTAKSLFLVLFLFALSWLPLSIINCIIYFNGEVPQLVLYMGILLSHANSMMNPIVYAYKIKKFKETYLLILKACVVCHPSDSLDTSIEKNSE

HL-60 [2] = assay: Decrease in intracellular dATP pool in human HL60 cells at 10 uM after 24 hrs relative to control; assay type: functional; parameters: scale not given: the % may be the effect or the level left
Summary of the method: (§2)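 HL-60 cells in log phase (0.5 × 10^6 per ml) incubated 24 h with drug at 2.5, 5 or 10 µM. dNTPs extracted from 5 × 10^7 cells by trichloroacetic acid lysis, Freon/tri-n-octylamine neutralization, periodate oxidation with methylamine (37 °C, 30 min). Quantified by SAX HPLC in ammonium phosphate pH 3.4 with 2% acetonitrile, UV 280/260 nm; expressed versus untreated control.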

HL-60 [3] = assay: Decrease in intracellular dATP pool in human HL60 cells at 5 uM after 24 hrs relative to control; assay type: functional; parameters: scale not given: the % may be the effect or the level left; summary of the method: as §2
HL-60 [4] = assay: Decrease in intracellular dATP pool in human HL60 cells at 2.5 uM after 24 hrs relative to control; assay type: functional; parameters: scale not given: the % may be the effect or the level left; summary of the method: as §2
HL-60 [5] = assay: Decrease in intracellular dCTP pool in human HL60 cells at 40 nM relative to control; assay type: functional; parameters: scale not given: the % may be the effect or the level left
HL-60 [6] = assay: Decrease in intracellular dATP pool in human HL60 cells at 40 nM relative to control; parameters: scale not given: the % may be the effect or the level left
K562 [7] = assay: Growth inhibition of 0.1 uM 1,4-dihydro-2-methyl-6-phenyl-4-(phenylethyl)-3,5-pyridine-dicarboxylic acid 3-ethyl-5-[(3-nitrophenyl) methyl] ester pretreated human K562 cells after 72 hrs by MTS assay; assay type: functional
K562 [8] = assay: Growth inhibition of 0.1 uM 1,4-dihydro-2-methyl-6-phenyl-4-(phenylethyl)-3,5-pyridine-dicarboxylic acid 3-ethyl-5-[(3-nitrophenyl) methyl] ester pretreated human K562 cells after 48 hrs by MTS assay; assay type: functional
K562 [9] = assay: Growth inhibition of 1 uM 1,4-dihydro-2-methyl-6-phenyl-4-(phenylethyl)-3,5-pyridine-dicarboxylic acid 3-ethyl-5-[(3-nitrophenyl) methyl] ester pretreated human K562 cells after 48 hrs by MTS assay; assay type: functional
K562 [10] = assay: Growth inhibition of 1 uM 1,4-dihydro-2-methyl-6-phenyl-4-(phenylethyl)-3,5-pyridine-dicarboxylic acid 3-ethyl-5-[(3-nitrophenyl) methyl] ester pretreated human K562 cells after 72 hrs by MTS assay; assay type: functional

GI50 (HT-29) [µM]	GI50 (Caco-2) [µM]	GI50 (K562 [1]) [µM]	GI50 (MCF7) [µM]	Compound	further results
> 250	> 250	> 250	> 250	OC[C@H]1O[C@@H](n2cnc3c(NC4CCCCC4)ncnc32)[C@H](O)[C@@H]1O	
106	> 250	83	200	C[C@@]1(O)[C@@H](CO)O[C@@H](n2cnc3c(NC4CCCCCC4)ncnc32)[C@@H]1O	
> 250	> 250	> 250	> 250	C[C@@]1(O)[C@@H](CO)O[C@@H](n2cnc3c(NCc4ccccc4)ncnc32)[C@@H]1O	
> 250	> 250	73	> 250	C[C@@]1(O)[C@@H](CO)O[C@@H](n2cnc3c(NC4CC4)ncnc32)[C@@H]1O	
> 250	> 250	145	> 250	C[C@@]1(O)[C@@H](CO)O[C@@H](n2cnc3c(NC4CCCC4)ncnc32)[C@@H]1O	
> 100	> 100	16	> 100	C[C@@]1(O)[C@H](O)[C@@H](CO)O[C@H]1n1cnc2c(N)ncnc21	
> 250	> 250	> 250	> 250	OC[C@H]1O[C@@H](n2cnc3c(NC4CCCC4)ncnc32)[C@H](O)[C@@H]1O [N6-CYCLOPENTYLADENOSINE]	

The next lines start with the compound.

Compound	GI50 (HT-29) [µM]	GI50 (Caco-2) [µM]	GI50 (K562 [1]) [µM]	GI50 (MCF7) [µM]	further results
OC[C@H]1O[C@@H](n2cnc3c(NC4CCCC4)nc(Cl)nc32)[C@H](O)[C@@H]1O	> 250	> 250	> 250	> 250	
OC[C@H]1O[C@@H](n2cnc3c(NCc4cccs4)ncnc32)[C@H](O)[C@@H]1O	53.4	3.3	3.1	51.5	Ki (Adenosine receptor A3): 0.06 µM
C[C@@]1(O)[C@@H](CO)O[C@@H](n2cnc3c(Nc4ccccc4)ncnc32)[C@@H]1O	137	246	98	207	
C[C@@]1(O)[C@@H](CO)O[C@@H](n2cnc3c(Nc4cc[nH]n4)ncnc32)[C@@H]1O	> 250	> 250	> 250	> 250	
C[C@@]1(O)[C@@H](CO)O[C@@H](n2cnc3c(NCc4cccs4)ncnc32)[C@@H]1O	> 250	> 250	> 250	> 250	
C[C@@]1(O)[C@@H](CO)O[C@@H](n2cnc3c(N)ncnc32)[C@@H]1O	26.1	23.2	9.4	22.4	
C[C@@]1(O)[C@@H](CO)O[C@@H](n2cnc3c(NC4CCC4)ncnc32)[C@@H]1O	> 250	> 250	246	> 250	
C[C@@]1(O)[C@@H](CO)O[C@@H](n2cnc3c(NC4CCCC4)nc(Cl)nc32)[C@@H]1O	> 250	> 250	> 250	> 250	
C[C@@]1(O)[C@@H](CO)O[C@@H](n2cnc3c(NCc4ccco4)ncnc32)[C@@H]1O	> 250	> 250	> 250	> 250	
C[C@@]1(O)[C@@H](CO)O[C@@H](n2cnc3c(NC4CCCCC4)ncnc32)[C@@H]1O	> 250	223	50	> 250	
C[C@@]1(O)[C@@H](CO)O[C@@H](n2cnc3c(N[C@@H]4C[C@@H]5CC[C@@H]4C5)ncnc32)[C@@H]1O (racemic)	65.8	56	32.5	56	Activity (HL-60 [2]): 10%; Activity (HL-60 [3]): 28%; Activity (HL-60 [4]): 65%
OC[C@H]1O[C@@H](n2cnc3c(N[C@@H]4C[C@@H]5CC[C@@H]4C5)ncnc32)[C@H](O)[C@@H]1O (racemic)	> 250	> 250	116	> 250	
Nc1ccn([C@@H]2O[C@H](CO)[C@@H](O)C2(F)F)c(=O)n1 [GEMCITABINE]	0.03	0.18	0.32	0.01	Activity (HL-60 [5]): 6.1%; Activity (HL-60 [6]): 13.9%
OC[C@H]1O[C@@H](n2cnc3c(NCc4ccco4)ncnc32)[C@H](O)[C@@H]1O [KINETIN RIBOSIDE]	60.2	45.6	3.3	45.6	Ki (Adenosine receptor A3): 0.022 µM
OC[C@H]1O[C@@H](n2cnc3c(NCc4ccccc4)ncnc32)[C@H](O)[C@@H]1O [N6-BENZYLADENOSINE]	22.3	7.4	4.6	61	GI50 (K562 [7]): 2.92 µM; GI50 (K562 [8]): 3.91 µM; Ki (Adenosine receptor A3): 0.0413 µM; GI50 (K562 [9]): 4.17 µM; GI50 (K562 [10]): 2.92 µM
OC[C@H]1O[C@@H](n2cnc3c(Nc4ccccc4)ncnc32)[C@H](O)[C@@H]1O [N6-PHENYLADENOSINE]	> 250	> 250	> 250	> 250	
